From ChEMBL document CHEMBL4219167, “Disulfiram-based disulfides as narrow-spectrum antibacterial agents” (Bioorg Med Chem Lett, 2018)
≈ marks a conversion by molar mass, not a printed value.

Tests used:
Yersinia pestis [1] = assay: Antibacterial activity against Yersinia pestis Kim D2 after 20 hrs by broth microdilution assay; type: functional; conditions: Kim D2, 20 h
Corynebacterium striatum = assay: Antibacterial activity against Corynebacterium striatum FS-1 after 20 hrs by broth microdilution assay; type: functional; conditions: FS-1, 20 h
Shigella dysenteriae = assay: Antibacterial activity against Shigella dysenteriae Newcastle 1934 after 20 hrs by broth microdilution assay; type: functional; conditions: Newcastle 1934, 20 h
Method in brief: (§1)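 Medium is tryptic soy broth, 37°C. Overnight culture is adjusted to 0.5 McFarland, diluted 1:100 and exposed to serial dilutions (test agents from 1 mM or 1 mg/mL DMSO stocks; control antibiotics in water). Incubation lasts 20 h. MIC is the lowest concentration with no visible growth.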

Vibrio cholerae = assay: Antibacterial activity against Vibrio cholerae TS D4 after 20 hrs by Todd Hewitt broth broth microdilution method; type: functional; conditions: TS D4, 20 h
Burkholderia multivorans = assay: Antibacterial activity against Burkholderia multivorans CF2 after 20 hrs by broth microdilution assay; type: functional; conditions: CF2, 20 h; method in brief: as §1
Staphylococcus aureus [2] = assay: Antibacterial activity against vancomycin-resistant Staphylococcus aureus HIP14300 after 20 hrs by broth microdilution assay; type: functional; conditions: HIP14300, 20 h
Staphylococcus aureus [3] = assay: Antibacterial activity against vancomycin-intermediate resistant Staphylococcus aureus AR-217 after 20 hrs by broth microdilution assay; type: functional; conditions: AR-217, 20 h
Acinetobacter baumannii = assay: Antibacterial activity against Acinetobacter baumannii AB5075 after 20 hrs by broth microdilution assay; type: functional; conditions: AB5075, 20 h
Micrococcus luteus = assay: Antibacterial activity against Micrococcus luteus SK58 after 20 hrs by broth microdilution assay; type: functional; conditions: SK58, 20 h
Citrobacter freundii = assay: Antibacterial activity against Citrobacter freundii 4_7_47CFAA after 20 hrs by broth microdilution assay; type: functional
Method in brief: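 Brucella broth, 37°C, 5% CO2. Inoculum is 0.5 McFarland diluted 1:100, with serial drug dilutions from DMSO stocks (1 mM or 1 mg/mL) and control antibiotics in water.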

Pseudomonas aeruginosa = assay: Antibacterial activity against Pseudomonas aeruginosa ATCC 15442 after 20 hrs by broth microdilution assay; type: functional; conditions: ATCC 15442, 20 h; method in brief: as §1
Staphylococcus aureus [4] = assay: Antibacterial activity against methicillin-resistant Staphylococcus aureus COL after 20 hrs by broth microdilution assay; type: functional
Burkholderia cepacia = assay: Antibacterial activity against Burkholderia cepacia UCB 717 after 20 hrs by broth microdilution assay; type: functional; conditions: UCB 717, 20 h; method in brief: as §1
Salmonella typhi = assay: Antibacterial activity against Salmonella typhi Ty2 after 20 hrs by Todd Hewitt broth broth microdilution method; type: functional, Salmonella enterica subsp. enterica serovar Typhi str. Ty2; conditions: Salmonella enterica
[5] = test system: Yersinia pseudotuberculosis; assay: Antibacterial activity against Yersinia pseudotuberculosis P61 after 20 hrs by broth microdilution assay; type: functional; conditions: P61, 20 h
Method in brief: (§2)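 Yersinia cultured in tryptic soy broth at 28°C. A 0.5 McFarland suspension diluted 1:100 receives serial dilutions of agents from 1 mM or 1 mg/mL DMSO stocks; control antibiotics are in water.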

Yersinia pestis [6] = assay: Antibacterial activity against Yersinia pestis Kuma D7 after 20 hrs by broth microdilution assay; type: functional; conditions: Kuma D7, 20 h
Yersinia enterocolitica = assay: Antibacterial activity against Yersinia enterocolitica WA-314 after 20 hrs by broth microdilution assay; type: functional; conditions: WA-314, 20 h; method in brief: as §2
[7] = test system: Staphylococcus epidermidis; assay: Antibacterial activity against vancomycin-intermediate resistant Staphylococcus epidermidis NRS6 after 20 hrs by broth microdilution assay; type: functional; conditions: NRS6, 20 h
Escherichia coli = assay: Antibacterial activity against Escherichia coli DC10B after 20 hrs by broth microdilution assay; type: functional; method in brief: as §1
Francisella tularensis = assay: Antibacterial activity against Francisella tularensis Utah 112 after 20 hrs by broth microdilution assay; type: functional; conditions: Utah 112, 20 h
Enterococcus faecium = assay: Antibacterial activity against vancomycin-resistant Enterococcus faecium ATCC 700221 after 20 hrs by broth microdilution assay; type: functional; conditions: ATCC 700221, 20 h
Method in brief: (§3)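 Brain heart infusion broth at 37°C; E. faecium under 5% CO2. Cells at 0.5 McFarland are diluted 1:100 and exposed to serial dilutions (DMSO stocks 1 mM or 1 mg/mL; controls in water).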

Streptococcus pyogenes = assay: Antibacterial activity against Streptococcus pyogenes H293 after 20 hrs by broth microdilution assay; type: functional; conditions: H293, 20 h
Bacillus cereus = assay: Antibacterial activity against Bacillus cereus Gibson 971 after 20 hrs by broth microdilution assay; type: functional; conditions: Gibson 971, 20 h
Proteus mirabilis = assay: Antibacterial activity against Proteus mirabilis HM-752 after 20 hrs by broth microdilution assay; type: functional; conditions: HM-752, 20 h; method in brief: as §1
Listeria monocytogenes = assay: Antibacterial activity against Listeria monocytogenes Gibson after 20 hrs by broth microdilution assay; type: functional; method in brief: as §3
Streptococcus pneumoniae = assay: Antibacterial activity against Streptococcus pneumoniae TCH8431 after 20 hrs by broth microdilution assay; type: functional; conditions: TCH8431, 20 h
Streptococcus agalactiae = assay: Antibacterial activity against Streptococcus agalactiae SGBS005 after 20 hrs by broth microdilution assay; type: functional; conditions: SGBS005, 20 h
Bacillus anthracis [8] = assay: Antibacterial activity against Bacillus anthracis Ames 35 after 20 hrs by broth microdilution assay; type: functional; conditions: Ames 35, 20 h
Klebsiella pneumoniae = assay: Antibacterial activity against Klebsiella pneumoniae 700603 after 20 hrs by broth microdilution assay; type: functional; conditions: Klebsiella pneumoniae, 700603, 20 h; method in brief: as §1
Bacillus anthracis [9] = assay: Antibacterial activity against Bacillus anthracis Weybridge after 20 hrs by broth microdilution assay; type: functional
Bacillus anthracis [10] = assay: Antibacterial activity against Bacillus anthracis Sterne 34F2 after 20 hrs by broth microdilution assay; type: functional; conditions: Sterne 34F2, 20 h
Brucella neotomae = assay: Antibacterial activity against Brucella neotomae 5K33 after 20 hrs by broth microdilution assay; type: functional; conditions: 5K33, 20 h
Rhodococcus erythropolis = assay: Antibacterial activity against Rhodococcus erythropolis SK121 after 20 hrs by broth microdilution assay; type: functional; conditions: SK121, 20 h
Method in brief: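 R. erythropolis grown in brain heart infusion broth at 30°C. A 0.5 McFarland suspension diluted 1:100 is treated with serial dilutions from 1 mM or 1 mg/mL DMSO stocks; control antibiotics are in water.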

Bacillus anthracis [11] = assay: Antibacterial activity against Bacillus anthracis UM23-1 after 20 hrs by broth microdilution assay; type: functional; conditions: UM23-1, 20 h

| Structure (SMILES) | MIC (Yersinia pestis [1]) [µM] | MIC (Corynebacterium striatum) [µM] | MIC (Shigella dysenteriae) [µM] | MIC (Vibrio cholerae) [µM] | MIC (Burkholderia multivorans) [µM] | MIC (Staphylococcus aureus [2]) [µM] | MIC (Staphylococcus aureus [3]) [µM] | MIC (Acinetobacter baumannii) [µM] | MIC (Micrococcus luteus) [µM] | MIC (Citrobacter freundii) [µM] | MIC (Pseudomonas aeruginosa) [µM] | MIC (Staphylococcus aureus [4]) [µM] | MIC (Burkholderia cepacia) [µM] | MIC (Salmonella typhi) [µM] | MIC [5] [µM] | MIC (Yersinia pestis [6]) [µM] | MIC (Yersinia enterocolitica) [µM] | MIC [7] [µM] | MIC (Escherichia coli) [µM] | MIC (Francisella tularensis) [µM] | other results |
| --- | --- | --- | --- | --- | --- | --- | --- | --- | --- | --- | --- | --- | --- | --- | --- | --- | --- | --- | --- | --- | --- |
| CCN(CC)C(=S)SSCc1ccccc1 | 16 (≈ 4.34 µg/mL) | 32 (≈ 8.69 µg/mL) | > 32 | > 32 | 32 (≈ 8.69 µg/mL) | 8 (≈ 2.17 µg/mL) | 2 (≈ 0.543 µg/mL) | > 32 | 16 (≈ 4.34 µg/mL) | > 32 | > 32 | 8 (≈ 2.17 µg/mL) | > 32 | > 32 | > 32 | 32 (≈ 8.69 µg/mL) | > 32 | 8 (≈ 2.17 µg/mL) | > 32 | 32 (≈ 8.69 µg/mL) | MIC (Enterococcus faecium): 32 µM (≈ 8.69 µg/mL); MIC (Streptococcus pyogenes): > 32 µM; MIC (Bacillus cereus): 2 µM (≈ 0.543 µg/mL); MIC (Proteus mirabilis): > 32 µM; MIC (Listeria monocytogenes): 8 µM (≈ 2.17 µg/mL); MIC (Streptococcus pneumoniae): > 32 µM; MIC (Streptococcus agalactiae): > 32 µM; MIC (Bacillus anthracis [8]): 4 µM (≈ 1.09 µg/mL); MIC (Klebsiella pneumoniae): > 32 µM; MIC (Bacillus anthracis [9]): 4 µM (≈ 1.09 µg/mL); MIC (Bacillus anthracis [10]): 4 µM (≈ 1.09 µg/mL); MIC (Brucella neotomae): 32 µM (≈ 8.69 µg/mL); MIC (Rhodococcus erythropolis): 16 µM (≈ 4.34 µg/mL); MIC (Bacillus anthracis [11]): 2 µM (≈ 0.543 µg/mL) |
| CCN(CC)C(=S)SSC | 16 (≈ 3.13 µg/mL) | > 32 | > 32 | 32 (≈ 6.25 µg/mL) | 32 (≈ 6.25 µg/mL) | 16 (≈ 3.13 µg/mL) | 8 (≈ 1.56 µg/mL) | > 32 | 32 (≈ 6.25 µg/mL) | > 32 | > 32 | 32 (≈ 6.25 µg/mL) | > 32 | > 32 | > 32 | 16 (≈ 3.13 µg/mL) | > 32 | 32 (≈ 6.25 µg/mL) | > 32 | 32 (≈ 6.25 µg/mL) | MIC (Enterococcus faecium): > 32 µM; MIC (Streptococcus pyogenes): 32 µM (≈ 6.25 µg/mL); MIC (Bacillus cereus): 1 µM (≈ 0.195 µg/mL); MIC (Proteus mirabilis): > 32 µM; MIC (Listeria monocytogenes): 32 µM (≈ 6.25 µg/mL); MIC (Streptococcus pneumoniae): > 32 µM; MIC (Streptococcus agalactiae): > 32 µM; MIC (Bacillus anthracis [8]): 4 µM (≈ 0.782 µg/mL); MIC (Klebsiella pneumoniae): > 32 µM; MIC (Bacillus anthracis [9]): 4 µM (≈ 0.782 µg/mL); MIC (Bacillus anthracis [10]): 4 µM (≈ 0.782 µg/mL); MIC (Brucella neotomae): > 32 µM; MIC (Rhodococcus erythropolis): 16 µM (≈ 3.13 µg/mL); MIC (Bacillus anthracis [11]): 2 µM (≈ 0.391 µg/mL) |
